Published values collected from several papers.
Target: Serine/threonine-protein kinase PAK 2 (PAK2, Homo sapiens, UniProt Q13177)

N#Cc1ccc(NC(=O)Nc2ccccc2)cc1  remaining binding (cell-free assay; competition with immobilised ligand; 25 µM): 82%
CO[C@@H]1[C@H](N(C)C(=O)c2ccccc2)C[C@H]2O[C@]1(C)n1c3ccccc3c3c4c(c5c6ccccc6n2c5c31)C(=O)NC4  inhibition (enzyme activity; inhibitor; 1 µM): 28%
CCCCC(=O)Nc1ccc(-c2ccc3ncn(CCC)c(=O)c3c2)cn1  remaining binding (binding; competition with immobilised ligand; 0.5 µM): 91%
C[C@H]1CC[C@H](n2c3cnccc3c3cnc(Nc4ccc5c(n4)CCN(C(=O)CO)C5)nc32)CC1  remaining signal (cell-free assay; 1 µM): 76%
C1=C/COCc2cc(ccc2OCCN2CCCC2)Nc2nccc(n2)-c2cccc(c2)COC/1  remaining binding (binding; 0.1 µM): 94%
Cc1cc(O)c(-c2ccc([C@@H](C)CN(C)C)cc2)c2c1[nH]c(=O)c1sccc12  inhibition (cell-free assay; inhibitor; 0.1 µM; lysate): -5.59%
C#Cc1cnc(Nc2ccnc(CO)c2)nc1Nc1ccccc1S(C)(=O)=NC#N (stereo not shown)  remaining signal (cell-free assay; 1 µM): 48%
CN1CCN(C(=O)c2ccc(NC(=O)Nc3ccc(N(C)c4ccnc(Nc5ccc(CS(C)(=O)=O)cc5)n4)cc3)cc2)CC1  remaining binding (binding; 1 µM): 50%
C=CC(=O)N1CCC([C@@H]2CCNc3c(C(N)=O)c(-c4ccc(Oc5ccccc5)cc4)nn32)CC1  inhibition (enzyme activity; inhibitor; 1 µM): 23%
COc1ccc2oc(-c3ccc4nc(N)oc4c3)c/c(=N\c3ccccc3NC(=O)CCN)c2c1  remaining binding (binding; 1 µM): 98%
